Test results: ChEMBL document CHEMBL1153046, “Synthesis and antitumor activity of substituted triazolo[4,3-a]pyrimidin-6-sulfonamide with an incorporated thiazolidinone moiety” (2009)

What was measured:
Assay type in all cases: functional
K562 = test: Growth inhibition of human K562 cells after 48 hrs by sulforhodamine B assay; settings: K562, 48 h
Method in brief: (§1)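 NCI 60-cell-line panel. Cells are grown in RPMI1640 with 5% fetal calf serum and 2 mM L-glutamine, seeded at a density set by growth characteristics, and preincubated 24 h. Compound is tested at a minimum of five concentrations at 10-fold dilution, with 48 h continuous exposure. Viability is read by sulforhodamine B protein assay. GI50, TGI and LC50 come from dose-response curves.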

COLO 205 = test: Growth inhibition of human COLO205 cells after 48 hrs by sulforhodamine B assay; settings: COLO 205, 48 h; method in brief: as §1
NCI-H460 = test: Antiproliferative activity against human NCI-H460 cells assessed as cell growth at 100 uM after 48 hrs by alamar blue assay; settings: NCI-H460, 48 h, read-out: Activity
Method in brief: (§2)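 NCI three-cell-line primary screen. Cells are seeded and preincubated in microtiter plates. Compound is added at a single 10^-4 M concentration and cultures are incubated 48 h. The end-point is read with alamar blue. Results are given as percent growth relative to untreated control cells.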

UACC-257 = test: Growth inhibition of human UACC257 cells after 48 hrs by sulforhodamine B assay; settings: UACC-257, 48 h
Method in brief: (§3)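 NCI 60-cell-line panel (nine cancer types), with cells grown in RPMI1640 plus 5% fetal calf serum and 2 mM L-glutamine. Cells are seeded at a density that depends on the line and preincubated 24 h. Compounds are then applied at a minimum of five 10-fold dilutions over a 5-log range with 48 h continuous exposure. Viability is read by SRB protein assay, and GI50 is derived from dose-response curves in units of 10^-5 M.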

MDA-MB-435 = test: Growth inhibition of human MDA-MB-435 cells after 48 hrs by sulforhodamine B assay; settings: MDA-MB-435, 48 h; method in brief: as §1
ACHN = test: Growth inhibition of human ACHN cells after 48 hrs by sulforhodamine B assay; settings: for CC50: read-out: LC50 (the source's name); method in brief: as §1
HCT-116 = test: Growth inhibition of human HCT116 cells after 48 hrs by sulforhodamine B assay; settings: HCT-116, 48 h; method in brief: as §1
SW-620 = test: Growth inhibition of human SW620 cells after 48 hrs by sulforhodamine B assay; settings: SW-620, 48 h; method in brief: as §3
DU-145 = test: Growth inhibition of human DU145 cells after 48 hrs by sulforhodamine B assay; settings: DU-145, 48 h; method in brief: as §1
PC-3 = test: Growth inhibition of human PC3 cells after 48 hrs by sulforhodamine B assay; settings: PC-3, 48 h; method in brief: as §1
EKVX = test: Growth inhibition of human EKVX cells after 48 hrs by sulforhodamine B assay; method in brief: as §1
BT-549 = test: Growth inhibition of human BT549 cells after 48 hrs by sulforhodamine B assay; settings: BT-549, 48 h; method in brief: as §1
SN12C = test: Growth inhibition of human SN12C cells after 48 hrs by sulforhodamine B assay; method in brief: as §1
RXF 393 = test: Growth inhibition of human RXF393 cells after 48 hrs by sulforhodamine B assay; settings: RXF 393, 48 h; for CC50: read-out: LC50 (the source's name); method in brief: as §1
SF-268 = test: Antiproliferative activity against human SF268 cells assessed as cell growth at 100 uM after 48 hrs by alamar blue assay; settings: SF-268, 48 h, read-out: Activity; method in brief: as §2
A498 = test: Growth inhibition of human A498 cells after 48 hrs by sulforhodamine B assay; settings: A498, 48 h; method in brief: as §1
MCF7 = test: Growth inhibition of human MCF7 cells after 48 hrs by sulforhodamine B assay; settings: MCF7, 48 h; method in brief: as §1
IGROV-1 = test: Growth inhibition of human IGROV1 cells after 48 hrs by sulforhodamine B assay; settings: IGROV-1, 48 h; method in brief: as §1
TK-10 = test: Growth inhibition of human TK10 cells after 48 hrs by sulforhodamine B assay; settings: TK-10, 48 h; method in brief: as §3
SNB-19 = test: Growth inhibition of human SNB19 cells after 48 hrs by sulforhodamine B assay; settings: SNB-19, 48 h; method in brief: as §3
CCRF-CEM = test: Growth inhibition of human CCRF-CEM cells after 48 hrs by sulforhodamine B assay; method in brief: as §1
UO-31 = test: Growth inhibition of human UO31 cells after 48 hrs by sulforhodamine B assay; settings: UO-31, 48 h; method in brief: as §3
T47D = test: Growth inhibition of human T47D cells after 48 hrs by sulforhodamine B assay; method in brief: as §3
OVCAR-5 = test: Growth inhibition of human OVCAR5 cells after 48 hrs by sulforhodamine B assay; settings: OVCAR-5, 48 h; method in brief: as §1
[1] = Growth inhibition of human Hs 578T cells after 48 hrs by sulforhodamine B assay; method in brief: as §1
NCI-H522 = test: Growth inhibition of human NCI-H522 cells after 48 hrs by sulforhodamine B assay; settings: NCI-H522, 48 h; method in brief: as §1
U-251 = test: Growth inhibition of human U251 cells after 48 hrs by sulforhodamine B assay; settings: U-251, 48 h; method in brief: as §3
SR = test: Growth inhibition of human SR cells after 48 hrs by sulforhodamine B assay; method in brief: as §3
CAKI-1 = test: Growth inhibition of human Caki1 cells after 48 hrs by sulforhodamine B assay; settings: CAKI-1, 48 h; method in brief: as §1
NCI/ADR-RES = test: Growth inhibition of human NCI/ADR-RES cells after 48 hrs by sulforhodamine B assay; method in brief: as §1
M14 = test: Growth inhibition of human M14 cells after 48 hrs by sulforhodamine B assay; settings: M14, 48 h; method in brief: as §1

COc1ccc(/C=N/c2nc3[nH]nc(C)n3c(=O)c2S(=O)(=O)NN2C(=O)C(CN3CCN(C)CC3)SC2c2cccs2)cc1 (centres undefined)
GI50 (K562): 2.87 µM
LC50 (K562): 68.2 µM
TGI (K562): 6.75 µM
GI50 (COLO 205): 5.29 µM
TGI (COLO 205): 21 µM
growth at 100 µM (NCI-H460): 24%
GI50 (UACC-257): 2.52 µM
LC50 (UACC-257): > 100 µM
TGI (UACC-257): > 100 µM
GI50 (MDA-MB-435): 0.32 µM
TGI (MDA-MB-435): 5.2 µM
GI50 (ACHN): 3.18 µM
TGI (ACHN): > 100 µM
CC50 (ACHN): > 100 µM
GI50 (HCT-116): 1.01 µM
LC50 (concentration killing 50% of cells) (HCT-116): > 100 µM
TGI (HCT-116): 20 µM
GI50 (SW-620): 1.38 µM
GI50 (DU-145): 5.22 µM
LC50 (concentration giving 50% net cell kill) (DU-145): > 100 µM
TGI (DU-145): > 100 µM
GI50 (PC-3): 2.89 µM
LC50 (concentration killing 50% of cells) (PC-3): > 100 µM
TGI (PC-3): 40 µM
GI50 (EKVX): 39.7 µM
TGI (EKVX): > 100 µM
GI50 (BT-549): 11.3 µM
TGI (BT-549): > 100 µM
GI50 (SN12C): 4.68 µM
LC50 (SN12C): > 100 µM
TGI (SN12C): > 100 µM
GI50 (RXF 393): 2.34 µM
TGI (RXF 393): > 100 µM
CC50 (RXF 393): > 100 µM
growth at 100 µM (SF-268): 58%
GI50 (A498): 0.5 µM
LC50 (concentration giving 50% net cell kill) (A498): > 100 µM
TGI (A498): 3.2 µM
GI50 (MCF7): 5.8 µM
TGI (MCF7): > 100 µM
GI50 (IGROV-1): 0.78 µM
LC50 (IGROV-1): > 100 µM
TGI (IGROV-1): 97.3 µM
GI50 (TK-10): 5.9 µM
LC50 (TK-10): > 100 µM
TGI (TK-10): > 100 µM
GI50 (SNB-19): 7.14 µM
TGI (SNB-19): > 100 µM
GI50 (CCRF-CEM): 3.52 µM
TGI (CCRF-CEM): 16.1 µM
GI50 (UO-31): 5.36 µM
LC50 (UO-31): > 100 µM
TGI (UO-31): > 100 µM
GI50 (T47D): > 100 µM
TGI (T47D): > 100 µM
GI50 (OVCAR-5): 8.31 µM
LC50 (concentration causing 50% net cell kill) (OVCAR-5): > 100 µM
TGI (OVCAR-5): > 100 µM
GI50 [1]: 3.05 µM
LC50 (concentration killing 50% of cells) [1]: > 100 µM
TGI [1]: > 100 µM
GI50 (NCI-H522): 2.63 µM
TGI (NCI-H522): 13.3 µM
GI50 (U-251): 2.51 µM
LC50 (U-251): > 100 µM
TGI (U-251): > 100 µM
GI50 (SR): 0.79 µM
LC50 (concentration killing 50% of cells) (SR): 13.1 µM
TGI (SR): 3.03 µM
GI50 (CAKI-1): 1.29 µM
LC50 (50% lethal concentration) (CAKI-1): > 100 µM
TGI (CAKI-1): > 100 µM
GI50 (NCI/ADR-RES): 1.5 µM
TGI (NCI/ADR-RES): 6.98 µM
GI50 (M14): 1.36 µM
LC50 (concentration killing 50% of cells) (M14): > 100 µM
TGI (M14): > 100 µM

COc1ccc(/C=N/c2nc3[nH]nc(C)n3c(=O)c2S(=O)(=O)NN2C(=O)C(CN3CCOCC3)SC2c2ccc(OC)cc2)cc1 (centres undefined)
GI50 (K562): 13 µM
LC50 (K562): 80.5 µM
TGI (K562): 32.3 µM
GI50 (COLO 205): 66.2 µM
TGI (COLO 205): > 100 µM
growth at 100 µM (NCI-H460): 16%
GI50 (UACC-257): 32.2 µM
LC50 (UACC-257): > 100 µM
TGI (UACC-257): > 100 µM
GI50 (MDA-MB-435): 35 µM
TGI (MDA-MB-435): > 100 µM
GI50 (ACHN): 23.1 µM
TGI (ACHN): 92.6 µM
CC50 (ACHN): > 100 µM
GI50 (HCT-116): 29.7 µM
LC50 (concentration killing 50% of cells) (HCT-116): > 100 µM
TGI (HCT-116): 97.3 µM
GI50 (SW-620): 47.1 µM
GI50 (DU-145): 28.8 µM
LC50 (concentration giving 50% net cell kill) (DU-145): > 100 µM
TGI (DU-145): > 100 µM
GI50 (PC-3): 24.6 µM
LC50 (concentration killing 50% of cells) (PC-3): > 100 µM
TGI (PC-3): > 100 µM
GI50 (EKVX): 93.9 µM
TGI (EKVX): > 100 µM
GI50 (BT-549): > 100 µM
TGI (BT-549): > 100 µM
GI50 (SN12C): 55.1 µM
LC50 (SN12C): > 100 µM
TGI (SN12C): > 100 µM
GI50 (RXF 393): 15 µM
TGI (RXF 393): > 100 µM
CC50 (RXF 393): > 100 µM
growth at 100 µM (SF-268): 75%
GI50 (A498): 25.5 µM
LC50 (concentration giving 50% net cell kill) (A498): > 100 µM
TGI (A498): 69.2 µM
GI50 (MCF7): 77.3 µM
TGI (MCF7): > 100 µM
GI50 (IGROV-1): 26 µM
LC50 (IGROV-1): > 100 µM
TGI (IGROV-1): 97.4 µM
GI50 (TK-10): 40.1 µM
LC50 (TK-10): > 100 µM
TGI (TK-10): > 100 µM
GI50 (SNB-19): > 100 µM
TGI (SNB-19): > 100 µM
GI50 (CCRF-CEM): 25.8 µM
TGI (CCRF-CEM): 78.9 µM
GI50 (UO-31): 39.6 µM
LC50 (UO-31): > 100 µM
TGI (UO-31): > 100 µM
GI50 (T47D): > 100 µM
TGI (T47D): > 100 µM
GI50 (OVCAR-5): > 100 µM
LC50 (concentration causing 50% net cell kill) (OVCAR-5): > 100 µM
TGI (OVCAR-5): > 100 µM
GI50 [1]: 41.1 µM
LC50 (concentration killing 50% of cells) [1]: > 100 µM
TGI [1]: > 100 µM
GI50 (NCI-H522): 32.5 µM
TGI (NCI-H522): > 100 µM
GI50 (U-251): 40.4 µM
LC50 (U-251): > 100 µM
TGI (U-251): > 100 µM
GI50 (SR): 11.7 µM
LC50 (concentration killing 50% of cells) (SR): 71.5 µM
TGI (SR): 28.9 µM
GI50 (CAKI-1): 43.3 µM
LC50 (50% lethal concentration) (CAKI-1): > 100 µM
TGI (CAKI-1): > 100 µM
GI50 (NCI/ADR-RES): 43.1 µM
TGI (NCI/ADR-RES): > 100 µM
GI50 (M14): 67.4 µM
LC50 (concentration killing 50% of cells) (M14): > 100 µM
TGI (M14): > 100 µM
